Article PMC10786304 (Proceedings of the National Academy of Sciences of the …, 2024)
In brackets after ≈: the same amount, converted by molar mass.

Legend:
[1] = test system: M. abscessus ATCC 19977 ∆2780c (∆tetV); assay: MIC, isogenic deletion mutant ∆tetV; format: cell-based, Mycobacterium abscessus; conditions: for WT/∆2780c ratio: WT MIC divided by ∆tetV MIC
[2] = test system: 2593-resistant spontaneous Mab mutants (Mab ATCC 19977); assay: Selection and MIC testing of 2593-resistant spontaneous Mab mutants; format: cell-based, Mycobacterium abscessus; conditions: cross-resistance test
[3] = test system: M. abscessus ATCC 19977 ∆3508c ∆2780c; assay: MIC, double deletion mutant ∆whiB7 ∆tetV; format: cell-based, Mycobacterium abscessus; conditions: ∆tetV MIC divided by ∆whiB7 ∆tetV MIC
M. abscessus ATCC 19977 = assay: microbe, parasite or virus in culture; format: cell-based, Mycobacterium abscessus; conditions: Mycobacteroides abscessus, ATCC19977, 120 h, read-out: MIC M. abs
[4] = test system: M. abscessus ATCC 19977 ∆3508c (∆whiB7); assay: MIC, isogenic deletion mutant ∆whiB7; format: cell-based, Mycobacterium abscessus; conditions: versus wild type
[5] = test system: M. abscessus ATCC 19977 ∆2780c (∆tetV); conditions: ref [7], [17]; cited from earlier work
[6] = test system: purified M. smegmatis ATCC 19420 ribosomes; assay: Mycobacterial cell-free translation inhibition assay; format: biochemical, Mycobacterium smegmatis; conditions: read-out: IC50 M. smg ribo
Mab ATCC 19977 = assay: Whole-cell accumulation assay; format: cell-based, Mycobacterium abscessus; conditions: 100 µM compound, 30 min; mean ± SD
Method in brief: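 Mab grown in MHB2 + 0.05% tyloxapol (37 °C, shaking) to OD600 0.5–0.6 was washed in PBS with 0.05% Tween-80 and 5% glucose. The concentrated suspension was incubated with 100 µM compound (1% DMSO) for 30 min at 37 °C, then washed three times; an aliquot was taken for CFU. Pellets were lysed and filtered supernatant quantified by LC-MS/MS. A = C×V/CFU, normalized to 10^10 CFU. Biological triplicate, mean and SD; ANOVA with Dunnett versus SPC.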

| Compound | WT/∆2780c ratio [1] | susceptibility of 2593-resistant mutants [2] | ∆2780c/∆3508c ∆2780c ratio [3] | increase in susceptibility in the ΔtetV strain ([1]; versus wild type) [fold] | MIC (M. abscessus ATCC 19977) [µg/mL] | increase in susceptibility against the ΔwhiB7 strain [4] | increase in SPC susceptibility of Mab Δ2780c deletion mutants [5] [fold] | IC50 [6] [nM] | whole-cell accumulation (Mab ATCC 19977) [nM/10^10 CFU] |
| --- | --- | --- | --- | --- | --- | --- | --- | --- | --- |
| NCC[C@H](O)C(=O)N[C@@H]1C[C@H](N)[C@@H](O[C@H]2O[C@H](CN)[C@@H](O)[C@H](O)[C@H]2O)[C@H](O)[C@H]1O[C@H]1O[C@H](CO)[C@@H](O)[C@H](N)[C@H]1O [AMK, amikacin] | 1 | remained susceptible | 8 | – | – | – | – | – | – |
| CN[C@@H]1[C@H](O)[C@H](NC)[C@H]2O[C@@]3(O)C(=O)C[C@@H](C)O[C@H]3O[C@@H]2[C@H]1O [SPC, spectinomycin] | 64 | – | 1 | 64 | 256 (≈ 770 µM) | eightfold | > 100 | 800 ± 210 | 38.2 ± 9.0 |
